RGS4 block – human RGS4 inhibition; P49798; HEK293 M3R/RGS4 inducible, Fluo-4 calcium flux; hits give high values; triggered by carbachol at its EC20; B-score at 10 µM; actives 0.45% (n = 310,000); AID 463165;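 active means B-score, a plate-corrected calcium signal, over three deviations above library mean, with baseline fluorescence within five deviations of library mean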;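 further: RGS4 expression induced by doxycycline in cells with stable M3 receptor; B-score is computed from the integrated fluorescence ratio over baseline after carbachol; higher B-score means a larger calcium signal and so more RGS4 inhibition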
Target sequence (P49798 whole entry, looked up): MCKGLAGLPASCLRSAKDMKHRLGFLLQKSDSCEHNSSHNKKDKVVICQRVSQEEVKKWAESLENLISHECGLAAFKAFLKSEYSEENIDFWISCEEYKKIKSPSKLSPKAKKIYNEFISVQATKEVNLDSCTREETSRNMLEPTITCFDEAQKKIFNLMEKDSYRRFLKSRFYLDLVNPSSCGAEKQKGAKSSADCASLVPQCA
RGS4 pot – RGS4 potentiation or activation. actives 0.92% (n = 310,000). B-score at 10 µM. HEK293 M3R/inducible RGS4, carbachol calcium flux Fluo4; hits give low values. AID 463111;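 active means B-score of the integrated calcium signal more than 4 SD below the library mean, with starting fluorescence not abnormally high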;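 further: negative B-score means reduced calcium response which marks RGS4 activation or potentiation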
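Material: Inducible-RGS4 HEK293 cells carrying M3 receptor; also added: carbachol at ECmax as muscarinic agonist stimulus; incubation: compound preincubation 20 min at room temperature before agonist; signal: Fluo4-AM (2 µM) calcium-flux fluorescence, kinetic read; measure: integrated calcium ratio converted to B score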
MrgX1 allo act – human MrgX1 positive allosteric modulation, primary screen; B-score at 10 µM; actives 0.63% (n = 310,000); AID 588675; Q96LB2; MrgX1-HEK293, Fluo-4 calcium flux, FDSS; hits give high values;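 active means plate-corrected calcium response at least 3 library SD above typical, normal starting fluorescence, not activating the receptor alone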;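 further: compound read alongside a low EC10 to EC30 dose of BAM8-22 agonist; peak minus trough fluorescence over baseline measured at the second addition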
Target sequence (Q96LB2 whole entry, looked up): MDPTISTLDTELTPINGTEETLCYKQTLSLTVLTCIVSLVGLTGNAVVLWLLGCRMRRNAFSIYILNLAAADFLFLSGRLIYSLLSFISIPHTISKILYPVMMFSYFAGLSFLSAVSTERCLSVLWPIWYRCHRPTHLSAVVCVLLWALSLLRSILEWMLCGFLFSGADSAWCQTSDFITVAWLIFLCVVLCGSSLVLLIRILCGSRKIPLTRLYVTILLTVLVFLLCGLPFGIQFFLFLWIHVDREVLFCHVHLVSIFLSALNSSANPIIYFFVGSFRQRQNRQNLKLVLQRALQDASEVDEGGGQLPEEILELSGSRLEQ
MrgX1 ag – activates human MrgX1 receptor signaling. MrgX1-HEK293 cells, Fluo-4 calcium fluorescence, agonist mode; hits give high values. actives 0.44% (n = 310,000). AID 588627. B-score at 10 µM. Q96LB2;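 active means calcium response B-score plate-corrected fluorescence ratio at least 3 library SD, with starting fluorescence B-score inside 5 SD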
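Material: MrgX1-expressing HEK293 cells / Dosing: compound as first of three additions / Incubation: overnight seeding, then 1 h dark dye loading / Signal: Fluo-4 NW calcium fluorescence / Evaluation: B-scored fluorescence response ratio / Benchmarks: positive and negative control wells on each plate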
MrgX1 antagonist – human MrgX1 receptor antagonism, primary screen | AID 588676 | Q96LB2 | B-score at 10 µM | actives 1.3% (n = 310,000) | MRGX1-HEK293 calcium flux, Fluo-4, BAM8-22 antagonism; hits give low values;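 active means calcium-response B-score plate-corrected more than 3 library SD below zero, starting fluorescence within 5 deviations, no agonist response on first addition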;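 further: peak minus trough fluorescence over baseline after final BAM8-22 challenge near maximal dose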
MrgX1 antag conf – confirmation of human MrgX1 receptor antagonists | shares compounds with MrgX1 antagonist | MrgX1-HEK293, BAM8-22 calcium flux, Fluo-4; hits give low values | remaining BAM8-22 calcium response % of control (hits give low values), % at 10 µM | actives 19% (n = 2,300);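 active means remaining agonist calcium response no higher than 100% minus 3 SD of agonist-only control wells, with starting fluorescence near control levels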;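 further: agonist BAM8-22 given at a near maximal EC90 to ECmax level; peak minus minimum fluorescence divided by baseline after agonist addition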
HEK293 Ca flux – counter-screen for MrgX1 antagonists: effect in parental HEK293 cells; shares compounds with MrgX1 antagonist; AID 624111; fluorescence ratio F(max-min)/F0 at 10 µM; Fluo-4 calcium fluorescence, FDSS; actives 2% (n = 4,000);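 active means duplicate-averaged calcium fluorescence ratio at least three times the standard deviation of buffer wells, a nonspecific response in parental cells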
HEK293 Ca counter – activity in parental HEK293 cells without MrgX1. parental HEK293 calcium flux, Fluo-4 fluorescence ratio; hits give high values. fluorescence ratio F(max-min)/F0 at 10 µM. actives 0.4% (n = 4,000). shares compounds with MrgX1 antagonist. AID 624114;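 active means calcium fluorescence ratio, averaged over duplicates, at least 3 SD of the buffer-well ratio, meaning a nonspecific response in receptor-free cells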;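 further: untransfected parental HEK293 lacking MrgX1 used as counterscreen for MrgX1 allosteric activators; fluorescence change taken during the second addition on a kinetic imager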
HEK293 Ca cntr2 – activity in parental HEK293 cells lacking MrgX1 receptor; shares compounds with MrgX1 antagonist; Fluo-4 calcium fluorescence (FDSS); hits give high values; fluorescence ratio F(max-min)/F0 at 10 µM; actives 8.7% (n = 4,000); AID 624115;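 active means calcium fluorescence ratio at least three times the spread of buffer wells, meaning a non-specific response in parental cells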
Starred values were filed as active, the others as inactive; i = inactive; . = no result given. An excerpt weighted towards active compounds, which were near 3.5% of everything screened.

SMILES	RGS4 block	RGS4 pot	MrgX1 allo act	MrgX1 ag	MrgX1 antagonist	MrgX1 antag conf	HEK293 Ca flux	HEK293 Ca counter	HEK293 Ca cntr2
CS(=O)(=O)Nc1ccccc1C(=O)Nc1ccccc1Cl	i	i	i	i	i	.	.	.	.
CC(C)c1ccc(NC(=S)N2CCCC(c3ccc(F)cc3)=N2)cc1	i	i	i	i	i	.	.	.	.
CCCN(CC(=O)Nc1ccccc1C)C(=O)c1cccc(S(=O)(=O)N2CCN(c3ccccc3)CC2)c1	i	i	i	i	i	.	.	.	.
CCOC(=O)C1CCCN(C(=O)Cc2ccc(OC)c(OC)c2)C1 (stereo not drawn)	i	i	i	i	-4.8*	i	i	i	i
CNC(=O)COc1coc(CN2CCN(C(=O)c3ccco3)CC2)cc1=O	i	i	i	i	i	.	.	.	.
Cc1ccc(S(=O)(=O)N2CCC(C(=O)Nc3nnc(C)s3)CC2)cc1	i	i	i	i	i	.	.	.	.
O=C(O)c1ccc2ncsc2c1	i	i	i	i	-5.6*	68%*	i	i	i
N#Cc1ccccc1S(=O)(=O)N1CCN(CC(=O)NC(=O)NC2CCCCC2)CC1	i	i	i	i	-6.3*	i	i	i	i
Cc1cc(=O)[nH]c(SCC(=O)Nc2ccc(F)cc2)c1C#N	i	i	i	i	i	.	.	.	.
Cn1c(=O)c2c(nc(CN3CCOCC3)n2CCc2ccccc2)n(C)c1=O	i	i	i	i	-4.9*	i	i	i	i
CCCCCN(C(=O)CCC(=O)OCc1cccc(Br)c1)c1c(N)n(CCCC)c(=O)[nH]c1=O	i	i	i	i	i	.	.	.	.
Cc1cc(C(=O)N2CCN(c3cc(Cl)ccc3C)CC2)on1	i	i	i	i	i	.	.	.	.
COc1ccc(NC2=C(NCCO)C(=O)c3ccccc3C2=O)cc1	i	i	i	i	i	.	.	.	.
COc1ccc2oc(C(=O)OCC(=O)NCc3ccccc3OC)c(C)c2c1	i	i	i	i	-5.1*	i	i	i	i
Nc1ncnc2c1ncn2[C@@H]1O[C@H](CO)C[C@@H]1O	i	i	i	i	i	.	.	.	.
O=C(CNS(=O)(=O)c1ccc([N+](=O)[O-])cc1)N/N=C/c1ccc(O)cc1O	i	i	i	i	-13*	40%*	i	63*	i
O=C(c1nc2ccc(Cl)cn2c1CN1CCC(O)CC1)N1CCc2ccccc2C1	i	i	i	i	-5.5*	i	i	i	i
CC(C)(C)NC(=O)CN(Cc1ccc(F)cc1)C(=O)Cn1nnc(-c2ccc(F)cc2)n1	i	i	i	i	i	.	.	.	.
CSc1cccc(NC(=S)N(CCC(C)C)C2CCN(C(C)=O)CC2)c1	i	i	i	i	i	.	.	.	.
COc1ccc(C(=O)C2CCCN(C(=O)CCc3scnc3C)C2)c(C)c1 (stereo not drawn)	i	i	i	i	i	.	.	.	.
CN1CCN(S(=O)(=O)c2cccc(C(=O)Nc3sc4c(c3-c3nc5ccccc5[nH]3)CCCC4)c2)CC1	i	i	i	i	-5.5*	55%*	i	i	i
Cc1ccc(S(=O)(=O)NC(C)(C)CSc2ncccn2)cc1	i	i	i	i	-9.9*	i	i	i	i
CCOc1cc2[nH]c(=S)n(C(C)C)c(=O)c2cc1OCC	i	i	i	i	i	.	.	.	.
CCOc1ccc(NC(=O)CN(C)C(=O)c2ccc3c(c2)C(=O)N(CCC(C)C)C3=O)cc1OCC	i	i	i	i	i	.	.	.	.
Cc1onc(-c2c(F)cccc2Cl)c1C(=O)Nc1nccs1	i	i	i	i	-4.6*	i	i	i	i
SMILES	RGS4 block	RGS4 pot	MrgX1 allo act	MrgX1 ag	MrgX1 antagonist	MrgX1 antag conf	HEK293 Ca flux	HEK293 Ca counter	HEK293 Ca cntr2
CCN(CC)S(=O)(=O)c1ccc(OC)c(NC(=O)c2ccc3c(c2)OCO3)c1	i	i	i	i	-7.6*	i	i	i	i
O=C(CN1CCN(Cc2ccccc2Cl)C1=O)NC1CCCCCCC1	i	i	i	i	i	.	.	.	.
COc1ccccc1C(=O)NC1CCCCCCC1	i	i	i	i	-11*	i	i	i	i
CCOC(=O)N1CCN(C(=O)CCN2C(=O)COc3ccc(C)cc32)CC1	i	i	i	i	-6*	i	i	i	i
CN1CCN(C2CCCCCC2)CC1	i	i	i	i	-5.3*	i	i	i	i
COc1ccc(CCN2CCCn3c2nc2c3c(=O)n(Cc3ccccc3F)c(=O)n2C)cc1OC	i	i	i	i	i	.	.	.	.
CC(=O)c1ccc(NC(=O)c2cnn3c(C(F)F)cc(C4CC4)nc23)cc1	i	i	i	i	-5*	i	i	i	i
C#CCOCCOCCOCCNc1nc(N2CCOCC2)nc(N2CCN(C(=O)CCCCCCCCCCNC(=O)[C@@H]([C@H](C)CC)n3cc(CCCCCN)nn3)CC2)n1	.	.	i	i	i	.	.	.	.
CCCC[N+](C)(C)CCC(=O)NC(C)(C)CS(=O)(=O)[O-]	i	i	i	i	i	.	.	.	.
O=C(NCCc1ccncc1)Nc1cccc(Cl)c1	i	i	i	i	-4.6*	i	i	i	i
OCCNc1nc(Nc2ccccc2O)nc(N2CCCC2)n1	i	i	i	i	i	.	.	.	.
NC(=S)Nc1cc2ccccc2c2ccccc12	i	i	i	i	-4.8*	i	i	i	i
CCC1NC(=S)NC(C)=C1C(=O)c1ccccc1 (stereo not drawn)	i	i	i	i	i	.	.	.	.
c1ccc(COc2ccc(OCCn3cncn3)cc2)cc1	i	i	i	i	-5.9*	i	i	i	i
Cc1ccc(C(C)C)c(OCC(=O)N2CCOCC2)c1	i	i	i	i	-6*	i	i	i	i

High-throughput results as filed in PubChem BioAssay.
